Data: ChEMBL document CHEMBL4043093, “2-Oxo-3, 4-dihydropyrimido[4, 5-d]pyrimidinyl derivatives as new irreversible pan fibroblast growth factor receptor (FGFR) inhibitors” (Eur J Med Chem, 2017)

Legend:
[1] = biological target: Eukaryotic translation initiation factor 2-alpha kinase 1 (Homo sapiens) (UniProt Q9BQI3); assay: Inhibition of wild-type human partial length EIF2AK1 (Q147 to E603 residues) expressed in HEK293 cells assessed as residual activity at 1000 nM after 30 mins by Kinomescan method relative to control; type: cell-based
[2] = biological target: Calcium/calmodulin-dependent protein kinase type 1B (Homo sapiens) (UniProt Q6P2M8); assay: Inhibition of wild-type human partial length CAMK1B (W9 to A311 residues) expressed in HEK293 cells assessed as residual activity at 1000 nM after 30 mins by Kinomescan method relative to control; type: cell-based
[3] = test system: Mast/stem cell growth factor receptor Kit (Homo sapiens), P10721 [V559D,T670I]; assay: Inhibition of human partial length KIT V559D/T670I double mutant (Y545 to D952 residues) expressed in Escherichia coli BL21 assessed as residual activity at 1000 nM after 30 mins by Kinomescan method relative to control
Procedure, shortened: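 KINOMEscan binding panel of 456 kinases, with the test compound at a single concentration of 1 µM. Read-out is Percent Control.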

[4] = biological target: RAC-alpha serine/threonine-protein kinase (Homo sapiens) (UniProt P31749); assay: Inhibition of wild-type human partial length AKT1 expressed in Escherichia coli BL21 assessed as residual activity at 1000 nM after 30 mins by Kinomescan method relative to control
[5] = biological target: Serine/threonine-protein kinase PAK 6 (Homo sapiens) (UniProt Q9NQU5); assay: Inhibition of wild-type human partial length PAK6 (N298 to C681 residues) expressed in Escherichia coli BL21 assessed as residual activity at 1000 nM after 30 mins by Kinomescan method relative to control
[6] = biological target: Homeodomain-interacting protein kinase 3 (Homo sapiens) (UniProt Q9H422); assay: Inhibition of wild-type human partial length HIPK3 (M153 to N562 residues) expressed in HEK293 cells assessed as residual activity at 1000 nM after 30 mins by Kinomescan method relative to control; type: cell-based
[7] = biological target: Serine/threonine-protein kinase pim-1 (Homo sapiens) (UniProt P11309); assay: Inhibition of wild-type human partial length PIM1 (A15 to K313 residues) expressed in Escherichia coli BL21 assessed as residual activity at 1000 nM after 30 mins by Kinomescan method relative to control
[8] = biological target: Activin receptor type-2B (Homo sapiens) (UniProt Q13705); assay: Inhibition of wild-type human ACVR2B (H169 to D504 residues) expressed in Escherichia coli BL21 assessed as residual activity at 1000 nM after 30 mins by Kinomescan method relative to control
Procedure, shortened: (§1)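 Single-point screen at a fixed 1 µM, run within a 456-kinase DiscoveRx KINOMEscan panel. Each kinase's read-out is Percent Control, i.e. signal relative to a control without compound. Hits were scored by a Percent Control < 35 cut-off, and an S(35) selectivity score was calculated across the non-mutant kinases.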

[9] = biological target: Tyrosine-protein kinase Yes (Homo sapiens) (UniProt P07947); assay: Inhibition of wild-type human partial length YES (T257 to L543 residues) expressed in Escherichia coli BL21 assessed as residual activity at 1000 nM after 30 mins by Kinomescan method relative to control
[10] = biological target: Serine/threonine-protein kinase DCLK2 (Homo sapiens) (UniProt Q8N568); assay: Inhibition of wild-type human partial length DCAMKL2 (K273 to V664 residues) expressed in Escherichia coli BL21 assessed as residual activity at 1000 nM after 30 mins by Kinomescan method relative to control
[11] = biological target: Cyclin-dependent kinase 5 (Homo sapiens) (UniProt Q00535); assay: Inhibition of wild-type human full length CDK5 (M1 to P292 residues) expressed in Escherichia coli BL21 assessed as residual activity at 1000 nM after 30 mins by Kinomescan method relative to control; procedure, shortened: as §1
[12] = biological target: Dual specificity protein kinase TTK (Homo sapiens) (UniProt P33981); assay: Inhibition of wild-type human partial length TTK (N505 to V798 residues) expressed in Escherichia coli BL21 assessed as residual activity at 1000 nM after 30 mins by Kinomescan method relative to control
[13] = biological target: Phosphatidylinositol 5-phosphate 4-kinase type-2 beta (Homo sapiens) (UniProt P78356); assay: Inhibition of wild-type human full length PIP5K2B (M1 to T416 residues) expressed in Escherichia coli BL21 assessed as residual activity at 1000 nM after 30 mins by Kinomescan method relative to control
Procedure, shortened: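 Single-concentration screen at 1 µM against a 456-kinase panel (KINOMEscan). Read-out is Percent Control for each kinase. Across the 403 non-mutant kinases, an S(35) selectivity score was derived as the fraction of kinases with Percent Control < 35.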

[14] = biological target: Serine/threonine-protein kinase D2 (Homo sapiens) (UniProt Q9BZL6); assay: Inhibition of wild-type human partial length PRKD2 (A519 to E838 residues) expressed in Escherichia coli BL21 assessed as residual activity at 1000 nM after 30 mins by Kinomescan method relative to control
[15] = biological target: Fibroblast growth factor receptor 4 (Homo sapiens, UniProt P22455); assay: Inhibition of wild-type human partial length FGFR4 (G402 to E713 residues) expressed in Escherichia coli BL21 assessed as residual activity at 1000 nM after 30 mins by Kinomescan method relative to control
[16] = biological target: Cyclin-G-associated kinase (Homo sapiens) (UniProt O14976); assay: Inhibition of wild-type human partial length GAK (G13 to Y338 residues) expressed in Escherichia coli BL21 assessed as residual activity at 1000 nM after 30 mins by Kinomescan method relative to control
[17] = biological target: Ribosomal protein S6 kinase alpha-3 (Homo sapiens) (UniProt P51812); assay: Inhibition of wild-type human partial length C-terminal RSK3 kinase domain 2 (V403 to K700 residues) expressed in Escherichia coli BL21 assessed as residual activity at 1000 nM after 30 mins by Kinomescan method relative to control
[18] = biological target: Cyclin-dependent kinase 8 (Homo sapiens) (UniProt P49336); assay: Inhibition of wild-type human partial length CDK8 (M1 to T360 residues) expressed in Escherichia coli BL21 assessed as residual activity at 1000 nM after 30 mins by Kinomescan method relative to control
[19] = biological target: Serine/threonine-protein kinase LATS1 (Homo sapiens) (UniProt O95835); assay: Inhibition of wild-type human partial length LATS1 (Q678 to V1130 residues) expressed in Escherichia coli BL21 assessed as residual activity at 1000 nM after 30 mins by Kinomescan method relative to control
[20] = test system: Tyrosine-protein kinase ABL1 (Homo sapiens), P00519 [H396P]; assay: Inhibition of human phosphorylated ABL1 H396P mutant (S229 to K512 residues) expressed in HEK293 cells assessed as residual activity at 1000 nM after 30 mins by Kinomescan method relative to control; type: cell-based; procedure, shortened: as §1

COc1cc(OC)c(Cl)c(N2Cc3cnc(Nc4ccc(F)cc4)nc3N(C3CCN(C(=O)/C=C/CN(C)C)CC3)C2=O)c1Cl
Activity [1]: 100%
Activity [2]: 100%
Activity [3]: 82%
Activity [4]: 88%
Activity [5]: 100%
Activity [6]: 100%
Activity [7]: 97%
Activity [8]: 98%
Activity [9]: 34%
Activity [10]: 73%
Activity [11]: 100%
Activity [12]: 86%
Activity [13]: 100%
Activity [14]: 98%
Activity [15]: 1%
Activity [16]: 96%
Activity [17]: 88%
Activity [18]: 85%
Activity [19]: 100%
Activity [20]: 42%
